According to paper PMC7042484 (Redox Biology, 2020):

Legend:
[1] = tested on: C-terminal mutant dehydrogenase domain of bacterial NOX5; assay: NADPH-depletion assay on C-terminal mutant NOX5 dehydrogenase domain; type: biochemical, Cylindrospermum stagnale; conditions: 100 μM inhibitor, C-terminal (PWLEL) low-activity mutant
human NOX4 = biological target: T1, human NOX4 (Homo sapiens, UniProt Q9NPH5); assay: Initial evaluation on NOX4 membrane preparations; type: biochemical
T1 sequence (Q9NPH5 1-578): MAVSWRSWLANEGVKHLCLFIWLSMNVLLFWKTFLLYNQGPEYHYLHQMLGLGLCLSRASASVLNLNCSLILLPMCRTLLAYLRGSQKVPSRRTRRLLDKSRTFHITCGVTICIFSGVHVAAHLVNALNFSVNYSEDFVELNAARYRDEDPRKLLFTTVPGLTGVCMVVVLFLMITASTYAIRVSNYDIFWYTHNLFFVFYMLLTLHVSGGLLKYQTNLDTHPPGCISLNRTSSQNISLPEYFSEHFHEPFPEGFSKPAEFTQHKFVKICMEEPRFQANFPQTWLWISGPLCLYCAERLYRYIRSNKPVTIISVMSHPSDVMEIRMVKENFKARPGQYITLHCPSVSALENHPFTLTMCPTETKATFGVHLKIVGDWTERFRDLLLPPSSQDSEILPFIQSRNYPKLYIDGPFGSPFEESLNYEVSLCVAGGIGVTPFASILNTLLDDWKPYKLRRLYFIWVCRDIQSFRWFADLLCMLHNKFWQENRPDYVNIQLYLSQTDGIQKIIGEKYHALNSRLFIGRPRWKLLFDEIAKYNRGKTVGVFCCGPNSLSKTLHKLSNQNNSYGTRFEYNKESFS
T1 sequence (P13498 2-195 partner limits assumed): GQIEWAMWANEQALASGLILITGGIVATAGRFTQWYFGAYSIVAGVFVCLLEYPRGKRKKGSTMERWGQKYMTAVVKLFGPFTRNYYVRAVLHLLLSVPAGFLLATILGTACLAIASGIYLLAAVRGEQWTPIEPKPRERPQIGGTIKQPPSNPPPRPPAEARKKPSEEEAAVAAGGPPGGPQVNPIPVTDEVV
Summary of the method: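 NOX4-p22 membranes from transfected HEK293 EBNA-1 cells, compound 100 μM, 10 min preincubation at 4 °C in PBS. Amplex Red: 100 μg membranes, 12.5 μM Amplex Red, 0.02 U/ml HRP, 40 μM FAD, started with 40 μM NADPH, ex 572/em 583 nm. CBA: 50 μg membranes, 20 μM FAD, then 200 μM coumarin boronic acid and 50 μM NADPH, ex 320/em 430 nm.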

[2] = tested on: C668S mutant of the NOX5 dehydrogenase domain; assay: Enzymatic assay on C668S mutant NOX5 dehydrogenase domain; type: biochemical, Cylindrospermum stagnale; conditions: enzymatic assays
Summary of the method: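 Purified strep-tagged C. stagnale NOX5 dehydrogenase domain (residues 413–693), C668S mutant, 1 μM in 50 mM Hepes pH 7.5 without added FAD. Run at 25 °C in a thermostatted spectrophotometer; rates followed as NADPH oxidation at 340 nm.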

human NOX2 = biological target: T2, human NOX2 (Homo sapiens, UniProt P04839); assay: Initial evaluation on NOX2 membrane preparations; type: biochemical
T2 sequence (P04839 2-570 limits assumed): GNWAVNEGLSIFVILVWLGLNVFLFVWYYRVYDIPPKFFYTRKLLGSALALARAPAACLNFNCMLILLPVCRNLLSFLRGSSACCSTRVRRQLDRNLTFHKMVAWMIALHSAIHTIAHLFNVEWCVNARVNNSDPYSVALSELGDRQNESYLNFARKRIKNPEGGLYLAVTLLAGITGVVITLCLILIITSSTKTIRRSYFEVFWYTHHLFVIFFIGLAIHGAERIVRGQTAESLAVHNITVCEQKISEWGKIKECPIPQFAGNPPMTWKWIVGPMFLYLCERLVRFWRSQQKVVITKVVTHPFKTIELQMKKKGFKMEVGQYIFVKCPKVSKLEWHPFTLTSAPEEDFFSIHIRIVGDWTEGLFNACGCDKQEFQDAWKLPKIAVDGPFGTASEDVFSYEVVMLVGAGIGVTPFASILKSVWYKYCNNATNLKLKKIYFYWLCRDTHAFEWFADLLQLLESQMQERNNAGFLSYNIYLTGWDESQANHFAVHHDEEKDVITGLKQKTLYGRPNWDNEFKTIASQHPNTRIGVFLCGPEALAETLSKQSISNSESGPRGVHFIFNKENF
T2 sequence (P13498 2-195 partner limits assumed): T1 sequence (P13498 2-195 partner limits assumed)

SMILES: c1ccc(Cn2nnc3c(Sc4nc5ccccc5o4)ncnc32)cc1 [VAS2870, 3-benzyl-7-(2-benzoxazolyl)thio-1,2,3-triazolo[4,5-d]pyrimidine]
- inhibition of the mutant dehydrogenase [1]: 20–30%
- inhibition of NOX4 (in words) (human NOX4; 100 μM compound, membranes): powerful NOX4 inhibitors
- inhibition at 100 µM (human NOX4; read-out: inhibition of NOX4): 40 to 70%
- inhibition of the C668S mutant domain [2]: could not inhibit the mutant domain
- inhibition at 100 µM (human NOX2; read-out: inhibition of NOX2): 40 to 70%
- inhibition of NOX2 with long incubation (human NOX2; sufficiently long incubation times (Fig. 7B)): became significant
